Data published in ChEMBL document CHEMBL1135999, “Discovery of N-isoxazolyl biphenylsulfonamides as potent dual angiotensin II and endothelin A receptor antagonists” (J Med Chem, 2002).
pIC50, pKi: −log10 of the molar value. Activity calls are given as the source filed them. The rule behind the calls is not given here.

Assays:
[1] = tested on: Rattus norvegicus; experiment: Compound was tested for its activity in Ang II pressor test following intravenous administration; NE = No effect; format: functional, organism-based
[2] = tested on: Rattus norvegicus; experiment: Compound was tested for its activity in bET-1 pressor test following oral administration; format: functional
Summary of the method: (§1)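 Conscious normotensive rats challenged iv with big ET-1 (1.0 nmol/kg). A control response was obtained after vehicle. Compound was then given orally, and bET-1 was re-injected iv at 15, 105 and 195 min after dosing. Mean blood pressure followed up to 3 h, with area over curve used as read-out; n = 4 per dose.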

[3] = tested on: Rattus norvegicus; experiment: Compound was tested for its activity in Ang II pressor test following oral administration; NE = No effect; format: functional, organism-based
Summary of the method: (§2)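 Conscious normotensive rats carrying carotid artery and jugular vein catheters. […] Compound was given by oral gavage, and rats were rechallenged with Ang II at intervals up to 240 min. Percent inhibition taken from the maximum blood pressure rise before versus after drug; n = 4 per dose.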

[4] = biological target: T1, Type-1 angiotensin II receptor B (Rattus norvegicus, UniProt P29089); experiment: Compound was evaluated for its binding affinity towards rat Angiotensin II receptor, type 1
T1 sequence (P29089 whole entry): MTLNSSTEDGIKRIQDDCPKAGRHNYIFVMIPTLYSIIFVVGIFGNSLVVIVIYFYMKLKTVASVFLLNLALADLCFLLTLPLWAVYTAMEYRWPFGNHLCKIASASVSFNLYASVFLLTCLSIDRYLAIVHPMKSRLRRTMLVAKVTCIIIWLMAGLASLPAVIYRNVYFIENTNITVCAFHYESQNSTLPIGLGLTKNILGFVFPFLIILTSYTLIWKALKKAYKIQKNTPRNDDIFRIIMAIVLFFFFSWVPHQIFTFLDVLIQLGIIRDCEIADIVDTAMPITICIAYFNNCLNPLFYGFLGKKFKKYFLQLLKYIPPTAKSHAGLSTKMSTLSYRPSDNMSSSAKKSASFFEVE
Summary of the method: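 Rat aortic smooth muscle cells grown 48 h to 90% confluency in HEPES-buffered DMEM with 10% FCS. Assayed in DMEM with 0.1% BSA and 0.01% sodium azide, using 0.2 nM [125I]-Sar-Ile-angiotensin II and increasing compound. Nonspecific binding defined with 10 µM Ang II. Incubated 2 h at room temperature with shaking, washed with cold PBS, lysed in 1% Triton X-100, gamma-counted. IC50 obtained by curve fitting.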

[5] = tested on: Rattus norvegicus; experiment: Compound was tested for its activity in bET-1 pressor test following intravenous administration; format: functional
[6] = biological target: T2, Type-1 angiotensin II receptor (Homo sapiens, UniProt P30556); experiment: Compound was evaluated for inhibitory activity against human Angiotensin II receptor, type 1
T2 sequence (P30556 whole entry): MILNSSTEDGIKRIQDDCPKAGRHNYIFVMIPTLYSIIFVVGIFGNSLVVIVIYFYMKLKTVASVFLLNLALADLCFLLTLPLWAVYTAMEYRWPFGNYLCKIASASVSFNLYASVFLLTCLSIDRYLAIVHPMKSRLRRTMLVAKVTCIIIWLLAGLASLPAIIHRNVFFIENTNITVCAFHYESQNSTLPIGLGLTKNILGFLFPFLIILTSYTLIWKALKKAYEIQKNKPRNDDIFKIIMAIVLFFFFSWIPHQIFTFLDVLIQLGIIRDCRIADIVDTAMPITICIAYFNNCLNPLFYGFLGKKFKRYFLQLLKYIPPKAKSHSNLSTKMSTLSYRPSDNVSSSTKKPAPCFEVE
Summary of the method: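 Human recombinant AT1 receptor membranes in 50 mM Tris-HCl pH 7.4 with 10 mM MgCl2, 1 mM EDTA and 0.1% BSA. Incubated with 0.2 nM [125I]-Sar-Ile-angiotensin II and increasing compound concentrations, 60 min at 37 °C. Nonspecific binding defined with 10 µM angiotensin II. Bound and free label separated, then gamma-counted.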

[7] = biological target: T3, Endothelin-1 receptor (Homo sapiens, UniProt P25101); experiment: Compound was evaluated for its binding affinity towards human Endothelin A receptor
T3 sequence (P25101 whole entry): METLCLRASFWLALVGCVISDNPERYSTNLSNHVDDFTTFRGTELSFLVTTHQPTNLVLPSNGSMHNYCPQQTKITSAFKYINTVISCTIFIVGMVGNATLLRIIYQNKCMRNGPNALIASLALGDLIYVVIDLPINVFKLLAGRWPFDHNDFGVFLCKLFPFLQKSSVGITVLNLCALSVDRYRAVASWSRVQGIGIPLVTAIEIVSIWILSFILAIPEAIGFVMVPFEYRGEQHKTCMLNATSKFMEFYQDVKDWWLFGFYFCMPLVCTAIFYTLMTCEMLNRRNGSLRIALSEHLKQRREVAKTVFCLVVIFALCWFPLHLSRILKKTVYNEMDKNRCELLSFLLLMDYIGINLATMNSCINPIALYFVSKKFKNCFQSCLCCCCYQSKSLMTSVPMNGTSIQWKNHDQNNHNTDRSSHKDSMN
Summary of the method: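 CHO-K1 cells expressing human ETA receptor, seeded 1.8×10^4 cells/well 24 h before assay. Binding run in 50 mM Tris pH 7.4 with 1% BSA and 2 µM phosphoramidon, using 0.25 nM [125I]-ET-1 and competing drug. Nonspecific binding defined with 500 nM ET-1. Incubated 4 h at 4 °C with shaking, washed, cells dissolved in 0.5 N NaOH, gamma-counted.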

[8] = Pharmacokinetic parameter Area under curve reported following intravenous administration at a dose of 10 (umol/kg) (mean+/-SD); format: ADME
Summary of the method: (§3)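 Male rats dosed at 10 µmol/kg, iv or po (n = 6 per route). Plasma exposure followed to give AUC0-∞, clearance, Vss, t1/2 and MRT (iv), and Cmax, Tmax, t1/2, MRT, AUC and oral bioavailability (po). Values reported as mean ± SD.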

[9] = tested on: Rattus norvegicus; experiment: (§4) Compound was tested for its activity in Ang II pressor test following intravenous administration; format: ADME, organism-based
[10] = Pharmacokinetic parameter Plasma clearance determined after intravenous administration at a dose of 10 (umol/kg) (mean+/-SD); format: ADME, organism-based; summary of the method: as §3
[11] = half life was determined in rat at a dose of 10 (umol/kg) following intravenous administration (mean+/-SD); format: ADME, organism-based; settings: in vivo; summary of the method: as §3
[12] = A dose of 10(umol/kg) was administered orally to rat and % bioavailability was determined; format: ADME, organism-based; settings: in vivo, po, read-out: Bioavailabiility; summary of the method: as §3
[13] = Pharmacokinetic parameter MRT value determined in rat at a dose of 10(umol/kg) following peroral administration (mean+/-SD); format: ADME, organism-based; settings: in vivo, po; summary of the method: as §3
[14] = half life was determined in rat at a dose of 10 (umol/kg) following peroral administration (mean+/-SD); format: ADME, organism-based; settings: in vivo, po; summary of the method: as §3
[15] = Pharmacokinetic parameter MRT value was determined in rat at a dose of 10(umol/kg) following intravenous administration (mean+/-SD); format: ADME, organism-based; settings: in vivo; summary of the method: as §3
[16] = A dose of 10 (umol/kg) was administered pre orally to rat and plasma concentration was reported (mean+/-SD); format: ADME, organism-based; design: dose 10 umol/kg, route oral; settings: po; summary of the method: as §3
[17] = Pharmacokinetic parameter Area under curve reported following peroral administration at a dose of 10 (umol/kg) (mean+/-SD); format: ADME; settings: po; summary of the method: as §3
[18] = tested on: Rattus norvegicus; experiment: Compound was tested for its activity in Ang II pressor test following oral administration; format: functional; summary of the method: as §2
[19] = A dose of 10(umol/kg) was administered orally to rat and Tmax value was determined (mean+/-SD); format: ADME, organism-based; settings: in vivo, po; summary of the method: as §3
[20] = Pharmacokinetic parameter Volume of distribution was determined in rat following i.v. administration of a dose of 10 (umol/kg) (mean+/-SD); format: ADME, organism-based; settings: in vivo, iv, read-out: Vss; summary of the method: as §3
[21] = tested on: Rattus norvegicus; experiment: Compound was tested for its activity in bET-1 pressor test following intravenous administration; NE = No effect; format: functional, organism-based
[22] = tested on: Rattus norvegicus; experiment: Compound was tested for its activity in bET-1 pressor test following oral administration; NE = No effect; format: functional, organism-based; summary of the method: as §1
[23] = tested on: Rattus norvegicus; experiment: as §4; format: functional

Cc1noc(NS(=O)(=O)c2ccccc2-c2ccc(-c3ncco3)cc2)c1C
NE [1]: inactive | ED50 [2]: 10 µmol/kg | NE [3]: inactive | pKi [4]: < 5.00 | ED50 [5]: 0.9 µmol/kg

CCCc1cc(Cn2c(CC)nc3c(C)cc(C)nc32)ccc1OC(C(=O)NS(=O)(=O)c1ccc(C(C)C)cc1)c1ccc2c(c1)OCO2 (stereo not drawn)
pIC50 [6]: 7.89

CCCCC1=NC2(CCCC2)C(=O)N1Cc1ccc(-c2ccccc2S(=O)(=O)Nc2onc(C)c2C)cc1
pKi [7]: 7.41 | pKi [4]: 8.33

CCCCC1=NC2(CCCC2)C(=O)N1Cc1ccc(-c2ccccc2S(=O)(=O)Nc2onc(C)c2C)c(CN2CCC(C)(C)C2=O)c1 [BMS-248360]
AUC [8]: 50 µM·h | ED50 [9]: 1.4 µmol/kg | clearance [10]: 3.8 mL/min/kg | half-life [11]: 330 min | bioavailability [12]: 38% | ED50 [2]: 26 µmol/kg | MRT [13]: 5 h | half-life [14]: 180 min | MRT [15]: 6.4 h | Cmax [16]: 3.1 µM | AUC [17]: 19 µM·h | ED50 [18]: 39 µmol/kg | Tmax [19]: 42 min | Vd [20]: 1.4 L/kg | ED50 [5]: 2.1 µmol/kg

CCCCC1=NC2(CCCC2)C(=O)N1Cc1ccc(-c2ccccc2-c2nnn[nH]2)cc1 [IRBESARTAN]
pKi [4]: 9.10 | ED50 [18]: 16 µmol/kg | NE [21]: inactive | Activity [22]: inactive | ED50 [23]: 0.3 µmol/kg
